Reference: ChEMBL document CHEMBL1142961, “Novel selective inhibitors of the zinc plasmodial aminopeptidase PfA-M1 as potential antimalarial agents” (J Med Chem, 2007)
Converted amounts (≈) assume the structure as drawn.

Tests used:
[1] = Solubility at pH 7.4; assay type: physicochemical; conditions: buffer
Method in brief: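 10 mM DMSO stock diluted 50-fold into PBS pH 7.4 or MeOH. Shaken for 24 h at room temperature, centrifuged and filtered at 0.45 µm. Analysed by LC-MS-MS; solubility taken as the PBS/MeOH mass-signal area ratio.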

[2] = biological target: T1, Aminopeptidase N (Plasmodium falciparum FcB1/Columbia) (UniProt O96935); test: Inhibition of Plasmodium falciparum FcB1 M1 aminopeptidase at 10 uM
T1 sequence (whole entry): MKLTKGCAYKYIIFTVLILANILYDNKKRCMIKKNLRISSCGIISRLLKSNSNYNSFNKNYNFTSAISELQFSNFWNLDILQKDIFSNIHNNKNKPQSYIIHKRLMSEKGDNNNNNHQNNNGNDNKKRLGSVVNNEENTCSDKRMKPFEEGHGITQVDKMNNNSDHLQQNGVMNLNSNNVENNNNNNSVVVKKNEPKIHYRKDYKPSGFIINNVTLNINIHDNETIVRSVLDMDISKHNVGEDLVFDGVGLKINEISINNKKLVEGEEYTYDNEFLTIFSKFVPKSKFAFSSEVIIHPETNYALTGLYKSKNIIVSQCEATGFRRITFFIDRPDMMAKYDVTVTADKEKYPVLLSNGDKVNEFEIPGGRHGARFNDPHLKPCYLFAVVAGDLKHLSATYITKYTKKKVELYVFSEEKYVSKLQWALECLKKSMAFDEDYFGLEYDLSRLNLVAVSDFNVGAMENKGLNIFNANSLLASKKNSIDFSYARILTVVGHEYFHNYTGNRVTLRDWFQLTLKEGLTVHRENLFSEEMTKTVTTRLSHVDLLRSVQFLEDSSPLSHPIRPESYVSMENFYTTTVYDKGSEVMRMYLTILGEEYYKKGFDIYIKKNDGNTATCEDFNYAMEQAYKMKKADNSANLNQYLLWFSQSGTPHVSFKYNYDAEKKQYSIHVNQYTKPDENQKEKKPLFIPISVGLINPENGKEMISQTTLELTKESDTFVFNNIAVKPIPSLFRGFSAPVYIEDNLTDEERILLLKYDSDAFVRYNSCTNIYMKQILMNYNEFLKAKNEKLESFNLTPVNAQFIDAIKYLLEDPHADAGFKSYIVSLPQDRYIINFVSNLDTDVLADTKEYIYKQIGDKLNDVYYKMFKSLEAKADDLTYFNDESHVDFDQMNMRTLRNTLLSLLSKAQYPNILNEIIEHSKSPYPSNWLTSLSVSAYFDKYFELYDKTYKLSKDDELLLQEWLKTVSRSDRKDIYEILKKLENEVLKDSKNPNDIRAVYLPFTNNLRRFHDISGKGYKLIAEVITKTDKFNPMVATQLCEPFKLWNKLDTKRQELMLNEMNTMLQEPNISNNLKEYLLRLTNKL
Method in brief: (§1)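 Native enzyme purified from P. falciparum FcB1, diluted 10-fold in 25 mM Tris-HCl pH 7.4. Preincubated with inhibitor for 10 min at room temperature, then Leu-pNA substrate added (0.3 mM stock, Km 0.099 mM). Kinetics followed at 405 nm at room temperature. Initial velocities normalized to a no-inhibitor control. Single-point screen at 10 µM; IC50 from velocity versus inhibitor concentration curves. Bestatin used as reference.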

[3] = Stability in Zucker FA/FA rat plasma at 37degC; assay type: ADME, organism-based; conditions: read-out: Stability (converted)
Method in brief: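 Compound at 100 µM final in male Zucker FA/FA rat plasma, stirred at 37 °C. Samples taken from 0 to 96 h, acidified with 0.14 M phosphoric acid and spiked with internal standard. Extracted three times with AcOEt and quantified by LC-MS-MS (MRM). Half-life derived.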

[4] = Selectivity ratio, IC50 for pig APN /IC50 for Plasmodium falciparum FcB1 M1
Method in brief: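 Ratio of IC50 values (APN/PfA-M1) from two parallel assays: native PfA-M1 purified from P. falciparum FcB1 (diluted 10-fold) and porcine kidney microsomal APN (diluted 600-fold), both in 25 mM Tris-HCl pH 7.4. Enzyme was preincubated 10 min at room temperature with inhibitor, then Leu-pNA added (0.3 mM solution). Kinetics were read at 405 nm, initial velocities normalized to no-inhibitor controls, and IC50 was taken from velocity–concentration plots.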

Aminopeptidase N [5] = biological target: T2, Aminopeptidase N (Sus scrofa, UniProt P15145); test: Inhibition of pig kidney microsomal APN
T2 sequence (P15145 whole entry): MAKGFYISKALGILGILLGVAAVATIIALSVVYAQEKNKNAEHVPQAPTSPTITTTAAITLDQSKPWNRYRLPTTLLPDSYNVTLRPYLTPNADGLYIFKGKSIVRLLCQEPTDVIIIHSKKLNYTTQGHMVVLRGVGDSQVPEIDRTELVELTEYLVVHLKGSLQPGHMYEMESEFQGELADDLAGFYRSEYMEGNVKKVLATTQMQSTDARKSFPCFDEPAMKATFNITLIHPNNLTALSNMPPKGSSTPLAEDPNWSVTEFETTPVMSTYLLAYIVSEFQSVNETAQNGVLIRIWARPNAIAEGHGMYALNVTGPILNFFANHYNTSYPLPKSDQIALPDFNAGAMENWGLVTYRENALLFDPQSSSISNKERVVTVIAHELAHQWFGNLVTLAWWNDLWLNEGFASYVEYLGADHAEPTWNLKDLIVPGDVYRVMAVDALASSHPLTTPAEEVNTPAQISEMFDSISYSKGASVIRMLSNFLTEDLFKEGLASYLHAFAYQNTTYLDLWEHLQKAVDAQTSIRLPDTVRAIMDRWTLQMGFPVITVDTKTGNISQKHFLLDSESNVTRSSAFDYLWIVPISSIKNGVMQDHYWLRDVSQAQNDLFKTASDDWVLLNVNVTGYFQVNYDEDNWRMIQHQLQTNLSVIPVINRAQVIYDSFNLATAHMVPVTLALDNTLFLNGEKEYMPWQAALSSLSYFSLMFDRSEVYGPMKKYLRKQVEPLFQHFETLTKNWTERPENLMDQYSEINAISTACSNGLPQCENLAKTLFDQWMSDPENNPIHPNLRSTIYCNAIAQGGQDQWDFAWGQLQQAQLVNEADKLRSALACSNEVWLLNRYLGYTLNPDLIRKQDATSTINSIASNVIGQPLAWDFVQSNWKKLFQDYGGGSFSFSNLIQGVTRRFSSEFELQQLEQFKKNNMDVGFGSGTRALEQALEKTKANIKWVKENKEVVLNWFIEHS
Method in brief: (§2)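 Porcine kidney microsomal APN (ammonium sulfate suspension) diluted 600-fold in 25 mM Tris-HCl pH 7.4. Preincubated with inhibitor for 10 min at room temperature, then Leu-pNA added (0.3 mM stock). Hydrolysis followed at 405 nm at room temperature. Rates normalized to a no-inhibitor control. Single point at 10 µM; IC50 from concentration-velocity curves. Bestatin used as reference.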

[6] = Distribution coefficient, log D at pH 7.4; assay type: physicochemical; conditions: octanol/water
Method in brief: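 10 mM DMSO stock added to 1:1 octanol/PBS pH 7.4 and shaken for 2 h at room temperature. Phases separated and each quantified by LC-MS-MS. Log D taken as the log of the octanol/PBS concentration ratio from mass signals.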

Plasmodium falciparum [7] = test: Antimalarial activity against chloroquine-sensitive Plasmodium falciparum F32; assay type: functional, organism-based
Method in brief: (§3)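 Asexual P. falciparum kept continuously on human erythrocytes; modified semiautomated microdilution method. Serially diluted drug added to asynchronous cultures (0.5% parasitemia, 1% final hematocrit) for 24 h at 37 °C, then [3H]hypoxanthine added per well. Growth inhibition from incorporated radioactivity relative to drug-free control on the same plate; IC50 from concentration-response curve, mean of three independent experiments.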

Aminopeptidase N [8] = biological target: T3, Aminopeptidase N (Plasmodium falciparum FcB1/Columbia, UniProt O96935); test: Inhibition of Plasmodium falciparum FcB1 M1 aminopeptidase; method in brief: as §1
T3 sequence (O96935 whole entry): T1 sequence (whole entry)

[9] = biological target: T4, Aminopeptidase N (Sus scrofa) (UniProt P15145); test: Inhibition of pig kidney microsomal APN at 10 uM; method in brief: as §2
T4 sequence (whole entry): T2 sequence (P15145 whole entry)

Plasmodium falciparum [10] = test: Antimalarial activity against chloroquine-resistant Plasmodium falciparum FcB1; assay type: functional, organism-based; method in brief: as §3

SMILES	solubility [1] [µM]	inhibition [2] [%]	half-life [3] [h]	Ratio IC50 [4]	IC50 (Aminopeptidase N [5]) [µM]	logD [6]	IC50 (Plasmodium falciparum [7]) [µM]	IC50 (Aminopeptidase N [8]) [µM]	inhibition [9] [%]	IC50 (Plasmodium falciparum [10]) [µM]
O=C(NO)C(Cc1ccccc1)C(=O)NCc1ccc(F)cc1 (stereo not drawn)	> 200	91	0.75	134	3.62	1.2	57	0.027	72	59
O=C(NO)/C(=C\c1ccccc1)C(=O)NCc1ccc(F)cc1	198 (≈ 62.2 µg/mL)		22	229	1.37	1.1	13	0.006		24
